In ChEMBL document CHEMBL3112482, “Nonclassical antifolates, part 5. Benzodiazepine analogs as a new class of DHFR inhibitors: synthesis, antitumor testing and molecular modeling study” (Eur J Med Chem, 2014):

Assays:
MOLT-4 = assay: Growth inhibition of human MOLT4 cells at 10 uM after 48 hrs; type: functional; details: MOLT-4, 48 h, read-out: GI
Procedure, shortened: (§1)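 Single-dose primary screen in the NCI 60 human tumour cell line panel, run at the NCI facility. The panel covers nine subpanels: leukaemia, non-small cell lung, colon, CNS, melanoma, ovarian, renal, prostate and breast. Read-out was percent growth of treated cells, shown as a mean graph and reported as percent growth inhibition.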

[1] = Cytotoxicity against human CNS cancer cells at 10 uM after 48 hrs; type: functional; details: Cancer cell lines
NCI-H23 = assay: Growth inhibition of human NCI-H23 cells at 10 uM after 48 hrs; type: functional; details: NCI-H23, 48 h, read-out: GI; procedure, shortened: as §1
PC-3 = assay: Growth inhibition of human PC3 cells at 10 uM after 48 hrs; type: functional; details: PC-3, 48 h, read-out: GI; procedure, shortened: as §1
Dihydrofolate reductase = target: T1, Dihydrofolate reductase (Bos taurus, UniProt P00376); assay: Inhibition of bovine liver DHFR measured for every 1 min of 10 mins
T1 sequence (P00376 whole entry): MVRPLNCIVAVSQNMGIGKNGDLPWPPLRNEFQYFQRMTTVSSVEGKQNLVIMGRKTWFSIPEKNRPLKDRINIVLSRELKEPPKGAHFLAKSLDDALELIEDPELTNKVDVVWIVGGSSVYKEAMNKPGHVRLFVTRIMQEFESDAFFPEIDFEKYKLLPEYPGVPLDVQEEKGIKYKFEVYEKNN

SK-MEL-2 = assay: Growth inhibition of human SK-MEL-2 cells at 10 uM after 48 hrs; type: functional; details: SK-MEL-2, 48 h, read-out: GI
Procedure, shortened: (§2)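 NCI 60-cell-line disease-oriented human tumor panel, single-dose primary screen at 10 µM. Data given as mean-graph percent growth of treated cells, reported as percent growth inhibition (GI %).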

[2] = Cytotoxicity against human breast cancer cells at 10 uM after 48 hrs; type: functional; details: Cancer cell lines; procedure, shortened: as §1
[3] = Growth inhibition of human UO31 cells at 10 uM after 48 hrs; type: functional; details: UO-31, 48 h, read-out: GI; procedure, shortened: as §2
M14 = assay: Growth inhibition of human M14 cells at 10 uM after 48 hrs; type: functional; details: M14, 48 h, read-out: GI; procedure, shortened: as §1
A498 = assay: Growth inhibition of human A498 cells at 10 uM after 48 hrs; type: functional; details: A498, 48 h, read-out: GI; procedure, shortened: as §1
K562 = assay: Growth inhibition of human K562 cells at 10 uM after 48 hrs; type: functional; details: K562, 48 h, read-out: GI; procedure, shortened: as §1
[4] = Growth inhibition of human UACC257 cells at 10 uM after 48 hrs; type: functional; details: UACC-257, 48 h, read-out: GI; procedure, shortened: as §2
[5] = Growth inhibition of human SF539 cells at 10 uM after 48 hrs; type: functional; details: SF-539, 48 h, read-out: GI; procedure, shortened: as §2
CCRF-CEM = assay: Growth inhibition of human CCRF-CEM cells at 10 uM after 48 hrs; type: functional; details: read-out: GI; procedure, shortened: as §1
SK-MEL-28 = assay: Growth inhibition of human SK-MEL-28 cells at 10 uM after 48 hrs; type: functional; details: SK-MEL-28, 48 h, read-out: GI; procedure, shortened: as §2
SW-620 = assay: Growth inhibition of human SW620 cells at 10 uM after 48 hrs; type: functional; details: SW-620, 48 h, read-out: GI; procedure, shortened: as §2
[6] = Cytotoxicity against human renal cancer cells at 10 uM after 48 hrs; type: functional; details: Cancer cell lines
MDA-MB-231 = assay: Growth inhibition of human MDA-MB-231 cells at 10 uM after 48 hrs; type: functional; details: MDA-MB-231, 48 h, read-out: GI; procedure, shortened: as §1
[7] = Growth inhibition of human OVCAR4 cells at 10 uM after 48 hrs; type: functional; details: OVCAR-4, 48 h, read-out: GI; procedure, shortened: as §1
OVCAR-8 = assay: Growth inhibition of human OVCAR8 cells at 10 uM after 48 hrs; type: functional; details: OVCAR-8, 48 h, read-out: GI; procedure, shortened: as §1
SK-OV-3 = assay: Growth inhibition of human SKOV3 cells at 10 uM after 48 hrs; type: functional; details: SK-OV-3, 48 h, read-out: GI; procedure, shortened: as §2
[8] = Growth inhibition of human OVCAR5 cells at 10 uM after 48 hrs; type: functional; details: OVCAR-5, 48 h, read-out: GI; procedure, shortened: as §1
[9] = Growth inhibition of human RXF393 cells at 10 uM after 48 hrs; type: functional; details: RXF 393, 48 h, read-out: GI; procedure, shortened: as §1
TK-10 = assay: Growth inhibition of human TK10 cells at 10 uM after 48 hrs; type: functional; details: TK-10, 48 h, read-out: GI; procedure, shortened: as §2
SNB-19 = assay: Growth inhibition of human SNB19 cells at 10 uM after 48 hrs; type: functional; details: SNB-19, 48 h, read-out: GI; procedure, shortened: as §2
SNB-75 = assay: Growth inhibition of human SNB75 cells at 10 uM after 48 hrs; type: functional; details: SNB-75, 48 h, read-out: GI; procedure, shortened: as §2
[10] = Growth inhibition of human Hs 578T cells at 10 uM after 48 hrs; type: functional; details: read-out: GI; procedure, shortened: as §1
MCF7 = assay: Growth inhibition of human MCF7 cells at 10 uM after 48 hrs; type: functional; details: MCF7, 48 h, read-out: GI; procedure, shortened: as §1
NCI-H522 = assay: Growth inhibition of human NCI-H522 cells at 10 uM after 48 hrs; type: functional; details: NCI-H522, 48 h, read-out: GI; procedure, shortened: as §1
[11] = Cytotoxicity against human colon cancer cells at 10 uM after 48 hrs; type: functional; details: Cancer cell lines; procedure, shortened: as §1
SR = assay: Growth inhibition of human SR cells at 10 uM after 48 hrs; type: functional; details: read-out: GI; procedure, shortened: as §2
DU-145 = assay: Growth inhibition of human DU145 cells at 10 uM after 48 hrs; type: functional; details: DU-145, 48 h, read-out: GI; procedure, shortened: as §1
T47D = assay: Growth inhibition of human T47D cells at 10 uM after 48 hrs; type: functional; details: read-out: GI; procedure, shortened: as §2
[12] = Growth inhibition of human NCI-ADR-RES cells at 10 uM after 48 hrs; type: functional; details: read-out: GI; procedure, shortened: as §1
CAKI-1 = assay: Growth inhibition of human CAKI-1 cells at 10 uM after 48 hrs; type: functional; details: CAKI-1, 48 h, read-out: GI; procedure, shortened: as §1
[13] = Growth inhibition of human EKVX cells at 10 uM after 48 hrs; type: functional; details: read-out: GI; procedure, shortened: as §1
SF-268 = assay: Growth inhibition of human SF268 cells at 10 uM after 48 hrs; type: functional; details: SF-268, 48 h, read-out: GI; procedure, shortened: as §2
NCI-H322M = assay: Growth inhibition of human NCI-H322M cells at 10 uM after 48 hrs; type: functional; details: read-out: GI; procedure, shortened: as §1
COLO 205 = assay: Growth inhibition of human COLO205 cells at 10 uM after 48 hrs; type: functional; details: COLO 205, 48 h, read-out: GI; procedure, shortened: as §1
[14] = Cytotoxicity against human prostate cancer cells at 10 uM after 48 hrs; type: functional; details: Cancer cell lines
MDA-MB-435 = assay: Growth inhibition of human MDA-MB-435 cells at 10 uM after 48 hrs; type: functional; details: MDA-MB-435, 48 h, read-out: GI; procedure, shortened: as §1
[15] = read-out: LC50 (the source's name)

## Nc1nc2c(c(-c3ccc(Cl)cc3)n1)CCC/C2=C\c1ccc(Cl)cc1
MOLT-4
  inhibition of growth at 10 µM: 35.1%
[1]
  GI50: 13.7 µM
  TGI: 53.1 µM
[1]; [15]
  CC50: 91.9 µM
NCI-H23
  inhibition of growth at 10 µM: 38.9%
PC-3
  inhibition of growth at 10 µM: < 30%
Dihydrofolate reductase
  IC50: 17 µM
SK-MEL-2
  inhibition of growth at 10 µM: < 30%
[2]
  GI50: 23.6 µM
  LC50 (concentration killing 50% of cells): 92.2 µM
  TGI: 70.9 µM
[3]
  inhibition of growth at 10 µM: 32.2%
M14
  inhibition of growth at 10 µM: 89%
A498
  inhibition of growth at 10 µM: 45.3%
K562
  inhibition of growth at 10 µM: 56.5%
[4]
  inhibition of growth at 10 µM: < 30%
[5]
  inhibition of growth at 10 µM: < 30%
CCRF-CEM
  inhibition of growth at 10 µM: < 30%
SK-MEL-28
  inhibition of growth at 10 µM: < 30%
SW-620
  inhibition of growth at 10 µM: 81.1%
[6]
  CC50: 78.4 µM
  GI50: 14.7 µM
  TGI: 40.6 µM
MDA-MB-231
  inhibition of growth at 10 µM: < 30%
[7]
  inhibition of growth at 10 µM: < 30%
OVCAR-8
  inhibition of growth at 10 µM: 58.8%
SK-OV-3
  inhibition of growth at 10 µM: < 30%
[8]
  inhibition of growth at 10 µM: < 30%
[9]
  inhibition of growth at 10 µM: 65.5%
TK-10
  inhibition of growth at 10 µM: < 30%
SNB-19
  inhibition of growth at 10 µM: < 30%
SNB-75
  inhibition of growth at 10 µM: < 30%
[10]
  inhibition of growth at 10 µM: < 30%
MCF7
  inhibition of growth at 10 µM: 66.9%
NCI-H522
  inhibition of growth at 10 µM: 81%
[11]
  GI50: 4 µM
  TGI: 12.5 µM
[11]; [15]
  CC50: 51.3 µM
SR
  inhibition of growth at 10 µM: 79.2%
DU-145
  inhibition of growth at 10 µM: < 30%
T47D
  inhibition of growth at 10 µM: < 30%
[12]
  inhibition of growth at 10 µM: < 30%
CAKI-1
  inhibition of growth at 10 µM: < 30%
[13]
  inhibition of growth at 10 µM: < 30%
SF-268
  inhibition of growth at 10 µM: < 30%
NCI-H322M
  inhibition of growth at 10 µM: < 30%
COLO 205
  inhibition of growth at 10 µM: < 30%
[14]
  GI50: 12.3 µM
  LC50: 95 µM
  TGI: 51.2 µM

## Cc1nc2c(c(-c3ccc(Cl)cc3)n1)CCC/C2=C\c1ccc(Cl)cc1
MOLT-4
  inhibition of growth at 10 µM: < 30%
NCI-H23
  inhibition of growth at 10 µM: < 30%
PC-3
  inhibition of growth at 10 µM: < 30%
SK-MEL-2
  inhibition of growth at 10 µM: < 30%
[3]
  inhibition of growth at 10 µM: < 30%
M14
  inhibition of growth at 10 µM: 34.7%
A498
  inhibition of growth at 10 µM: < 30%
K562
  inhibition of growth at 10 µM: < 30%
[4]
  inhibition of growth at 10 µM: < 30%
[5]
  inhibition of growth at 10 µM: < 30%
CCRF-CEM
  inhibition of growth at 10 µM: < 30%
SK-MEL-28
  inhibition of growth at 10 µM: < 30%
SW-620
  inhibition of growth at 10 µM: < 30%
MDA-MB-231
  inhibition of growth at 10 µM: < 30%
[7]
  inhibition of growth at 10 µM: < 30%
OVCAR-8
  inhibition of growth at 10 µM: < 30%
SK-OV-3
  inhibition of growth at 10 µM: < 30%
[8]
  inhibition of growth at 10 µM: < 30%
[9]
  inhibition of growth at 10 µM: < 30%
TK-10
  inhibition of growth at 10 µM: < 30%
SNB-19
  inhibition of growth at 10 µM: < 30%
SNB-75
  inhibition of growth at 10 µM: < 30%
[10]
  inhibition of growth at 10 µM: < 30%
MCF7
  inhibition of growth at 10 µM: 68.7%
NCI-H522
  inhibition of growth at 10 µM: < 30%
MDA-MB-435
  inhibition of growth at 10 µM: 77.7%
SR
  inhibition of growth at 10 µM: < 30%
DU-145
  inhibition of growth at 10 µM: < 30%
T47D
  inhibition of growth at 10 µM: < 30%
[12]
  inhibition of growth at 10 µM: < 30%
CAKI-1
  inhibition of growth at 10 µM: < 30%
[13]
  inhibition of growth at 10 µM: < 30%
SF-268
  inhibition of growth at 10 µM: < 30%
NCI-H322M
  inhibition of growth at 10 µM: < 30%
COLO 205
  inhibition of growth at 10 µM: < 30%
